Tested on: U2OS
Experiment: Multiplex assay against U2OS
Assay type: toxicity, cell-based
Conditions: human
Method in brief: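 Imaging took place on a CQ1 microscope at 37°C and 5% CO2 once compound had been added to live cells stained at seeding with Hoechst33342, BioTracker Green Microtubule Cytoskeleton Dye, MitoTracker Red and Annexin V Alexa Fluor 680. CellPathfinder machine-learning gating classed cells as Hoechst high-intensity objects or normal cells, classed normal cells as having healthy, pyknosed or fragmented nuclei, and classed pyknosed cells as mitotic or apoptotic. Tubulin, mitochondrial-mass and membrane-permeability phenotypes are per cents of the healthy-nucleus cells.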

[1] = 12 h, 1 µM, compound concentration 1 uM, replicate 1
[2] = 12 h, 1 µM, compound concentration 1 uM, replicate 2
[3] = 12 h, 10 µM, compound concentration 10 uM, replicate 1
[4] = 12 h, 10 µM, compound concentration 10 uM, replicate 2
[5] = 24 h, 1 µM, compound concentration 1 uM, replicate 1
[6] = 24 h, 1 µM, compound concentration 1 uM, replicate 2
[7] = 24 h, 10 µM, compound concentration 10 uM, replicate 1
[8] = 24 h, 10 µM, compound concentration 10 uM, replicate 2
[9] = 48 h, 1 µM, compound concentration 1 uM, replicate 1
[10] = 48 h, 1 µM, compound concentration 1 uM, replicate 2
[11] = 48 h, 10 µM, compound concentration 10 uM, replicate 1
[12] = 48 h, 10 µM, compound concentration 10 uM, replicate 2

CCc1cc2cc(NS(=O)(=O)c3ccc(C#N)cc3)ccc2n(CC)c1=O
Population Apoptotic (%) [1]: 88% | Population Fragmented Nuclei (%) [1]: 30% | Population Healthy Nuclei (%) [1]: 60% | Population Hoechst High Intensity Objects (%) [1]: 3% | Population Membrane Permeable-Phenotype (%) [1]: 4% | Population Mitochondria Different-Phenotype (%) [1]: 2% | Population Mitotic Cells (%) [1]: 11% | Population Normal (%) [1]: 96% | Population Pyknosed Nuclei (%) [1]: 9% | Population Tubulin-Different-Phenotype (%) [1]: 2% | Total Cell Count [1]: 286 | Population Apoptotic (%) [2]: 100% | Population Fragmented Nuclei (%) [2]: 26% | Population Healthy Nuclei (%) [2]: 70% | Population Hoechst High Intensity Objects (%) [2]: 1% | Population Membrane Permeable-Phenotype (%) [2]: 8% | Population Mitotic Cells (%) [2]: 0% | Population Normal (%) [2]: 98% | Population Pyknosed Nuclei (%) [2]: 3% | Population Tubulin-Different-Phenotype (%) [2]: 7% | Total Cell Count [2]: 113 | Population Apoptotic (%) [3]: 66% | Population Fragmented Nuclei (%) [3]: 28% | Population Healthy Nuclei (%) [3]: 64% | Population Hoechst High Intensity Objects (%) [3]: 2% | Population Membrane Permeable-Phenotype (%) [3]: 9% | Population Mitochondria Different-Phenotype (%) [3]: 3% | Population Mitotic Cells (%) [3]: 33% | Population Normal (%) [3]: 97% | Population Pyknosed Nuclei (%) [3]: 6% | Population Tubulin-Different-Phenotype (%) [3]: 4% | Total Cell Count [3]: 220 | Population Apoptotic (%) [4]: 87% | Population Fragmented Nuclei (%) [4]: 13% | Population Healthy Nuclei (%) [4]: 80% | Population Membrane Permeable-Phenotype (%) [4]: 6% | Population Mitotic Cells (%) [4]: 12% | Population Pyknosed Nuclei (%) [4]: 5% | Total Cell Count [4]: 139 | Population Apoptotic (%) [5]: 85% | Population Fragmented Nuclei (%) [5]: 29% | Population Healthy Nuclei (%) [5]: 61% | Population Hoechst High Intensity Objects (%) [5]: 2% | Population Membrane Permeable-Phenotype (%) [5]: 9% | Population Mitochondria Different-Phenotype (%) [5]: 2% | Population Mitotic Cells (%) [5]: 14% | Population Normal (%) [5]: 97% | Population Pyknosed Nuclei (%) [5]: 8% | Population Tubulin-Different-Phenotype (%) [5]: 6% | Total Cell Count [5]: 335 | Population Apoptotic (%) [6]: 88% | Population Fragmented Nuclei (%) [6]: 16% | Population Healthy Nuclei (%) [6]: 75% | Population Hoechst High Intensity Objects (%) [6]: 1% | Population Membrane Permeable-Phenotype (%) [6]: 7% | Population Mitochondria Different-Phenotype (%) [6]: 7% | Population Mitotic Cells (%) [6]: 11% | Population Normal (%) [6]: 98% | Population Pyknosed Nuclei (%) [6]: 7% | Population Tubulin-Different-Phenotype (%) [6]: 3% | Total Cell Count [6]: 126 | Population Apoptotic (%) [7]: 95% | Population Fragmented Nuclei (%) [7]: 23% | Population Healthy Nuclei (%) [7]: 67% | Population Hoechst High Intensity Objects (%) [7]: 3% | Population Membrane Permeable-Phenotype (%) [7]: 4% | Population Mitochondria Different-Phenotype (%) [7]: 2% | Population Mitotic Cells (%) [7]: 4% | Population Normal (%) [7]: 96% | Population Pyknosed Nuclei (%) [7]: 9% | Population Tubulin-Different-Phenotype (%) [7]: 1% | Total Cell Count [7]: 263 | Population Apoptotic (%) [8]: 80% | Population Fragmented Nuclei (%) [8]: 14% | Population Healthy Nuclei (%) [8]: 79% | Population Membrane Permeable-Phenotype (%) [8]: 6% | Population Mitotic Cells (%) [8]: 20% | Population Pyknosed Nuclei (%) [8]: 6% | Population Tubulin-Different-Phenotype (%) [8]: 2% | Total Cell Count [8]: 159 | Population Apoptotic (%) [9]: 89% | Population Fragmented Nuclei (%) [9]: 21% | Population Healthy Nuclei (%) [9]: 70% | Population Hoechst High Intensity Objects (%) [9]: 2% | Population Membrane Permeable-Phenotype (%) [9]: 6% | Population Mitochondria Different-Phenotype (%) [9]: 3% | Population Mitotic Cells (%) [9]: 10% | Population Normal (%) [9]: 97% | Population Pyknosed Nuclei (%) [9]: 8% | Population Tubulin-Different-Phenotype (%) [9]: 2% | Total Cell Count [9]: 450 | Population Apoptotic (%) [10]: 84% | Population Fragmented Nuclei (%) [10]: 19% | Population Healthy Nuclei (%) [10]: 73% | Population Hoechst High Intensity Objects (%) [10]: 3% | Population Mitochondria Different-Phenotype (%) [10]: 5% | Population Mitotic Cells (%) [10]: 15% | Population Normal (%) [10]: 96% | Population Pyknosed Nuclei (%) [10]: 6% | Population Tubulin-Different-Phenotype (%) [10]: 3% | Total Cell Count [10]: 192 | Population Apoptotic (%) [11]: 88% | Population Fragmented Nuclei (%) [11]: 18% | Population Healthy Nuclei (%) [11]: 72% | Population Hoechst High Intensity Objects (%) [11]: 3% | Population Membrane Permeable-Phenotype (%) [11]: 6% | Population Mitochondria Different-Phenotype (%) [11]: 2% | Population Mitotic Cells (%) [11]: 11% | Population Normal (%) [11]: 96% | Population Pyknosed Nuclei (%) [11]: 9% | Population Tubulin-Different-Phenotype (%) [11]: 3% | Total Cell Count [11]: 387 | Population Apoptotic (%) [12]: 96% | Population Fragmented Nuclei (%) [12]: 15% | Population Healthy Nuclei (%) [12]: 73% | Population Hoechst High Intensity Objects (%) [12]: 2% | Population Membrane Permeable-Phenotype (%) [12]: 8% | Population Mitochondria Different-Phenotype (%) [12]: 3% | Population Mitotic Cells (%) [12]: 3% | Population Normal (%) [12]: 97% | Population Pyknosed Nuclei (%) [12]: 11% | Population Tubulin-Different-Phenotype (%) [12]: 7% | Total Cell Count [12]: 248

Source: ChEMBL document CHEMBL5058577, “EUbOPEN Chemogenomics Library 2 (Multiplex)” (2022)
